The nature of data set [1]: Solubility by shake-flask method. It is filed as physicochemical. A digest of the protocol: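 Modified shake-flask method: about 1 mg compound shaken overnight in 1 mL PBS, pH 6.8. Supernatant analysed by LC/MS/MS; 2 measurements.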
In data set [2] the test system is Liver. The experiment in a line: Intrinsic clearance in rat liver microsome S9 fraction as % compound remaining after incubation. It is filed as ADME, subcellular.
The target of data set [3] is T1, Intermediate conductance calcium-activated potassium channel protein 4 (Homo sapiens, UniProt O15554). Put plainly: Inhibition of Gardos channel in human RBC assessed as inhibition of ionomycin-stimulated [86Rb] efflux.
T1 sequence (O15554 whole entry): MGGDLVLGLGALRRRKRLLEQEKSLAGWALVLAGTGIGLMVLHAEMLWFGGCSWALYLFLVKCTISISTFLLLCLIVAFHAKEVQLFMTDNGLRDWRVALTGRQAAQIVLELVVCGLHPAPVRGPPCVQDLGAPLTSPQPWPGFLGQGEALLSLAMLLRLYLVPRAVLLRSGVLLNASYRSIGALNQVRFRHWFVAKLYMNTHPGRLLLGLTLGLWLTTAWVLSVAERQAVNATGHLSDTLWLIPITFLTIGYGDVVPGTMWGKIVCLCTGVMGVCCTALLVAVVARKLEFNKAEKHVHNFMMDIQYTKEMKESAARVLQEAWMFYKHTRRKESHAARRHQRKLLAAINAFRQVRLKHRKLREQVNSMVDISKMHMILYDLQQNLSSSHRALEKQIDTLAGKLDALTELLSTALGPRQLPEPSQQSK
Data set [4] concerns the target T1, Intermediate conductance calcium-activated potassium channel protein 4. Put plainly: Inhibition of Gardos channel in human RBC assessed as […] at 10 uM.
Data set [5] is described as follows: Cmax in Sprague-Dawley rat at 1 mg/kg, iv or 10 mg/kg, po. The format is ADME, organism-based. The note with it: in vivo. A digest of the protocol:
(§1)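 Male Sprague-Dawley rats (251–299 g), n = 3 per time point. Dosed 1 mg/Kg IV by tail vein in PEG-400/cremophor-EL, or 10 mg/Kg by oral gavage in 0.5% aqueous methylcellulose. Plasma sampled 0.08–24 h (IV) or 0.5–24 h (PO) and quantified by LC-MS, LLOQ 1 ng/mL. Noncompartmental analysis; Cmax and Tmax read from the data; AUC by linear-log trapezoidal rule.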

For data set [6], the target named is CYP3A4 (Homo sapiens, UniProt P08684). The experiment in a line: Inhibition of CYP3A4 at 10 uM. It is filed as ADME.
Chain of CYP3A4 (P08684 whole entry): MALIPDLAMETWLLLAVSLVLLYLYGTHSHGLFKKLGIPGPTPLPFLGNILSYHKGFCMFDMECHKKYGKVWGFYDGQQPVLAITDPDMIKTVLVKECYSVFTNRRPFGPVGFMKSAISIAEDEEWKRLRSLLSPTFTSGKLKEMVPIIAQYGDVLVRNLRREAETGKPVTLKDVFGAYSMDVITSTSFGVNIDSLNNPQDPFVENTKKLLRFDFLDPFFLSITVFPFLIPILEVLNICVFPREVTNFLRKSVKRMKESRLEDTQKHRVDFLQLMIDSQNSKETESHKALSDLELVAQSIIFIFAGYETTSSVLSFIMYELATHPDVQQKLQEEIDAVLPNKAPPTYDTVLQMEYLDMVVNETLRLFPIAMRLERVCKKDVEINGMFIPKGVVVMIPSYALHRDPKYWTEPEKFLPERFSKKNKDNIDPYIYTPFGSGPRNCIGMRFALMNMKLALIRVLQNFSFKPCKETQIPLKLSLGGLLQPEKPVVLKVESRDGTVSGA
Data set [7] can be described thus: Tmax in Sprague-Dawley rat at 1 mg/kg, iv or 10 mg/kg, po. It is filed as ADME, organism-based. The note with it: in vivo. The procedure, abridged:
as §1

The test system of data set [8] is Mus musculus. Put plainly: Effect on gardos channel activity in SAD1 mouse model at 10 mg/kg, po bid after 21 days. It is filed as functional.
Data set [9] in a line: Bioavailability in Sprague-Dawley rat at 1 mg/kg, iv or 10 mg/kg, po. To be noted: in vivo. It is filed as ADME, organism-based. A digest of the protocol: as §1
The test system of data set [10] is Mus musculus. Put plainly: Effect on mean corpuscular hemoglobin concentration in SAD1 mouse model at 10 mg/kg, po bid after 11 days. The format is functional. The procedure, abridged:
(§2)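 Transgenic SAD-1 mice of both sexes, 3–6 months, 25–30 g, given vehicle or compound by oral gavage twice daily. Blood parameters taken at baseline and at days 7 and 14 (20 mg/kg arm) or days 11 and 21 (10 mg/kg arm). Hematocrit measured by micro-Hct centrifugation; cells washed three times in PBS (330 mOsm) at 25 °C.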

For data set [11], the system named is Mus musculus. Put plainly: Effect on hematocrit levels in SAD1 mouse model at 10 mg/kg, po bid after 21 days. The format is functional. A digest of the protocol: as §2
Data set [12] deals with Mus musculus. The experiment in a line: Effect on gardos channel activity in SAD1 mouse model at 10 mg/kg, po bid after 11 days. The format is functional.
For data set [13], the system named is Mus musculus. The experiment in a line: Effect on hematocrit levels in SAD1 mouse model at 10 mg/kg, po bid after 11 days. It is filed as functional. A digest of the protocol:
as §2

Data set [14] has as its system Mus musculus. The experiment in a line: Effect on mean corpuscular hemoglobin concentration in SAD1 mouse model at 10 mg/kg, po bid after 21 days. The format is functional. A digest of the protocol:
as §2

The nature of data set [15]: Half life in Sprague-Dawley rat at 1 mg/kg, iv or 10 mg/kg, po. It is filed as ADME, organism-based. The note with it: in vivo. A digest of the protocol: as §1
The target in data set [16] is hERG (KCNH2) (Homo sapiens, UniProt Q12809). Put plainly: Inhibition of human ERG at 10 uM.
Chain of hERG (KCNH2) (Q12809 whole entry): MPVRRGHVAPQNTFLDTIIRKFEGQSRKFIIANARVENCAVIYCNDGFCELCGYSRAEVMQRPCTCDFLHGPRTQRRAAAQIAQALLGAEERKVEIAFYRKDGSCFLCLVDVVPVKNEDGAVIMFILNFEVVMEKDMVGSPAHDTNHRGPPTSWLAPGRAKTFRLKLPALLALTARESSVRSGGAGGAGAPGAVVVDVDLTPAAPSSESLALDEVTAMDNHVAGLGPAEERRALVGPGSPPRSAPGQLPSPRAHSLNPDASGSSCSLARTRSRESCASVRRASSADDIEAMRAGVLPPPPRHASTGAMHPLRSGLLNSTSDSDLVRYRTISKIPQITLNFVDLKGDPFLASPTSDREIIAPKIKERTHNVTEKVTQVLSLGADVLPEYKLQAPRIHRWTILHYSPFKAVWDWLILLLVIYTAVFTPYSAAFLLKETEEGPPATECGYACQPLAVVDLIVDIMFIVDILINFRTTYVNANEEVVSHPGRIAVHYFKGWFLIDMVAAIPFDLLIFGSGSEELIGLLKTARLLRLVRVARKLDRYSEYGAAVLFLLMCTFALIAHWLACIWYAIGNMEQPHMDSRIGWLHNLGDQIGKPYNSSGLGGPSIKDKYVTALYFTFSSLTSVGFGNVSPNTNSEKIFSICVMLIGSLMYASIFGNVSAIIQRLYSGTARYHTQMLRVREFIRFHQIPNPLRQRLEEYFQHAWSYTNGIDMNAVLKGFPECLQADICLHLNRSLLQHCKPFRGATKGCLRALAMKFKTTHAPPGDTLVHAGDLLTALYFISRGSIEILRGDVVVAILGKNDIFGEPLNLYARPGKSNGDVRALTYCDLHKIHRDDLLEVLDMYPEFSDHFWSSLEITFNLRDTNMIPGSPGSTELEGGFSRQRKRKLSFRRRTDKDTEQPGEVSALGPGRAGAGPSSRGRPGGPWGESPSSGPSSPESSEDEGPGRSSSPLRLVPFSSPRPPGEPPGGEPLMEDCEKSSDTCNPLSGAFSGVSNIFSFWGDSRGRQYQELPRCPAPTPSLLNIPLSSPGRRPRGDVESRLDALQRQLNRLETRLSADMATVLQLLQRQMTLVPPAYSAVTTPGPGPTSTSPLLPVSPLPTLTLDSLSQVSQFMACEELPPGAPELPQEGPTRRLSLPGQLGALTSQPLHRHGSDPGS
For data set [17], the system named is Mus musculus. Put plainly: Effect on mean corpuscular hemoglobin concentration in SAD1 mouse model at 20 mg/kg, po bid after 14 days. It is filed as functional. The procedure, abridged: as §2
Data set [18] concerns Mus musculus. Put plainly: Effect on gardos channel activity in SAD1 mouse model assessed by measuring [86Rb]/L of cells at 20 mg/kg, po bid after 14 days. The format is functional.
Data set [19] deals with Mus musculus. The experiment in a line: Effect on hematocrit levels in SAD1 mouse model at 20 mg/kg, po bid after 14 days. The format is functional. The procedure, abridged:
as §2

Data set [20] deals with Mus musculus. The experiment in a line: Effect on hematocrit levels in SAD1 mouse model at 20 mg/kg, po bid after 7 days. It is filed as functional. The procedure, abridged: as §2
Data set [21] has as its system Mus musculus. The experiment in a line: Effect on gardos channel activity in SAD1 mouse model assessed by measuring [86Rb]/L of cells at 20 mg/kg, po bid after 7 days. It is filed as functional.
The test system of data set [22] is Mus musculus. The experiment in a line: Effect on mean corpuscular hemoglobin concentration in SAD1 mouse model at 20 mg/kg, po bid after 7 days. The format is functional. The procedure, abridged:
as §2

≈ marks a conversion by molar mass, not a printed value.

For orientation: thermodynamic solubility means the concentration in solution at equilibrium with solid. In data set [1], `NC(=O)C(c1ccccc1)(c1ccccc1)c1ccccc1F` showed a solubility (thermodynamic) of 10.6 µM (≈ 3.24 µg/mL). In data set [2], this compound had a Compound remaining of 61%.

Broadly, the IC50 is the concentration needed to halve the response being measured. Turning to `CN(C)C(=O)C(c1ccccc1)(c1ccccc1)c1ccccc1`, the 50% inhibitory concentration (IC50) in data set [3] came out at 3150 nM.

In data set [1], `NC(=O)C(c1ccccc1)(c1ccccc1)c1ccc(F)cc1F` showed a solubility (thermodynamic) of 1.8 µM (≈ 0.582 µg/mL). In data set [2], this compound registered a Compound remaining of 44%.

On to `NC(=O)C(c1ccc(F)cc1)(c1cccc(F)c1)c1cccc(F)c1`, for which the IC50 in data set [3] came out at 15 nM.

Usually inhibition stands for the change of the read-out against control, counted positive when it falls. With `O=C1Nc2ccccc2C1(c1ccccc1)c1ccccc1`, the inhibition in data set [4] was less than 20%.

Consider `c1ccc(C(C2=NCCO2)(c2ccccc2)c2ccccc2)cc1`, for which, in [3], the IC50 was determined as 4300 nM.

With `NC(=O)C(c1ccc(F)cc1)(c1ccccc1F)c1ccccc1F`, in [1], the solubility (thermodynamic) is 6.8 µM (≈ 2.32 µg/mL). The IC50 in [3] turned out to be 15 nM. This compound displayed a Compound remaining in data set [2] of 46%.

Take `CCNC(=O)C(c1ccccc1)(c1ccccc1)c1ccccc1`: the IC50 in data set [3] was 1750 nM.

On to `NC(=O)C(c1ccc(F)cc1)(c1ccc(F)cc1)c1cccc(F)c1`, for which the thermodynamic solubility in data set [1] was 4.1 µM (≈ 1.4 µg/mL). The IC50 in [3] came out at 17 nM. In [2], this compound yielded a Compound remaining of 19%.

In [1], `NC(=O)C(c1ccc(F)cc1)(c1ccc(F)cc1)c1ccc(F)cc1` gave a thermodynamic solubility of 2.6 µM (≈ 0.887 µg/mL). Further, in data set [3], the IC50 amounted to 14 nM. The Compound remaining in data set [2] was 25%.

In turn, `NC(=O)C(c1ccccc1)(c1cccc(F)c1)c1cccc(F)c1` displayed a thermodynamic solubility in data set [1] of 1.2 µM (≈ 0.388 µg/mL). This compound gave a Compound remaining in data set [2] of 43%.

Usually Cmax stands for the highest concentration seen after dosing. As a reminder, the Tmax is the time at which the peak concentration occurs. The bioavailability is the share of a dose that reaches the circulation, judged against a reference dose that is usually intravenous. Low values mean little systemic uptake, high ones much systemic uptake. One may read the half-life as how long it takes for the measured level to halve. Low readings indicate fast loss, high ones slow loss. Turning to `NC(=O)C(c1ccccc1)(c1ccc(F)cc1)c1ccc(F)cc1` [SENICAPOC], the concentration in data set [5] peaked (Cmax) at 400 ng/mL. In addition, the inhibition at 10 µM in data set [6] is less than 20%. The Tmax in data set [7] came out at 4 h. Also, the Activity in data set [8] is 1.5 mmol; in data set [10], 29.5 g/dL; in data set [11], 49.9%; in data set [12], 3 mmol; in data set [13], 50.9%; in data set [14], 30.3 g/dL. In addition, in data set [9], the bioavailability came out at 51%. Besides, in data set [1], the solubility (thermodynamic) turned out to be 3.8 µM (≈ 1.23 µg/mL). The compound also returned a Compound remaining in data set [2] of 51%. In [15], this compound had a half-life of 60 min.

Turning to `CNC(=O)C(c1ccccc1)(c1ccccc1)c1ccccc1`, the inhibition at 10 µM in data set [6] and in data set [16] was less than 20% throughout. Further, in [3], the 50% inhibitory concentration (IC50) came out at 550 nM.

For `NC(=O)C(c1cccc(F)c1)(c1cccc(F)c1)c1cccc(F)c1`, the thermodynamic solubility in data set [1] worked out at 3.4 µM (≈ 1.16 µg/mL). Further, the IC50 in [3] was 13 nM. In data set [2], this compound returned a Compound remaining of 36%.

Compound `NC(=O)C(c1ccccc1)(c1ccccc1F)c1ccccc1F` registered a thermodynamic solubility in data set [1] of more than 31 µM. Besides, the IC50 in data set [3] came to 30 nM. In [2], this compound gave a Compound remaining of 48%.

`NC(=O)C(c1ccccc1)(c1ccc(F)cc1)c1ccccc1F` (stereo unspecified): the Activity in [17] was determined as 27 g/dL; in data set [18] it was 2 mmol; in data set [19] it was 47%; in data set [20], 44.5%; in [21], 4 mmol; in data set [22] it was 34 g/dL. In [5], this compound had a Cmax of 250 ng/mL. This compound also gave an inhibition at 10 µM in data set [6] of less than 20%. In addition, the Tmax in [7] is 2 h. Moreover, the thermodynamic solubility in [1] turned out to be 5.8 µM (≈ 1.88 µg/mL). The IC50 in data set [3] came to 9 nM. In [2], this compound registered a Compound remaining of 40%. Besides, the half-life in data set [15] is 150 min.

`NC(=O)C(c1ccccc1)(c1ccccc1)c1ccc(F)c(F)c1` had a thermodynamic solubility in data set [1] of 4.3 µM (≈ 1.39 µg/mL). Further, the IC50 in data set [3] came out at 14 nM. The compound further came in with a Compound remaining in [2] of 63%.

With `O=C(O)C(c1ccccc1)(c1ccccc1)c1ccccc1`, the IC50 in [3] is more than 10000 nM.

In [1], `NC(=O)C(c1ccccc1)(c1ccccc1)c1ccc(F)cc1` returned a solubility (thermodynamic) of 2.9 µM (≈ 0.886 µg/mL). In addition, the IC50 in data set [3] worked out at 40 nM. For the same compound, in data set [2], the Compound remaining was 58%.

`COC(=O)C(c1ccccc1)(c1ccccc1)c1ccccc1`: the IC50 in [3] amounted to 330 nM.

Compound `NC(=O)C(c1ccc(F)cc1)(c1ccc(F)cc1)c1ccccc1F` displayed a solubility (thermodynamic) in data set [1] of 8.3 µM (≈ 2.83 µg/mL). In data set [3], the IC50 is 10 nM. The Compound remaining in data set [2] amounted to 62%.
